Test results published in ChEMBL document CHEMBL4004835, “Discovery of Novel Disruptor of Silencing Telomeric 1-Like (DOT1L) Inhibitors using a Target-Specific Scoring Function for the (S)-Adenosyl-l-methionine (SAM)-Dependent Methyltransferase Family” (J Med Chem, 2017).

Columns and labels:
[1] = system: MV4-11; assay: Induction of cell cycle arrest in human MV4-11 cells assessed as accumulation at S phase at 12.5 uM after 48 hrs by propidium iodide/RNase-staining based flow cytometric analysis (reference value: 24.40 %); format: functional
Summary of the method: (§1)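 MV4-11 cells (2 × 10^6) seeded in 12-well dishes, treated with different concentrations for 48 h, processed with a PI/RNase staining kit and analysed for cell-cycle distribution by FACSCalibur flow cytometry.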

[2] = system: MV4-11; assay: Induction of apoptosis in human MV4-11 cells assessed as necrotic cells at 6.25 uM after 72 hrs by annexin V/FITC and propidium iodide staining-based flow cytometric analysis (reference value: 0.04 %); format: functional
[3] = system: MV4-11; assay: Induction of apoptosis in human MV4-11 cells assessed as necrotic cells at 12.5 uM after 72 hrs by annexin V/FITC and propidium iodide staining-based flow cytometric analysis (reference value: 0.04 %); format: functional
[4] = system: MV4-11; assay: Induction of cell cycle arrest in human MV4-11 cells assessed as accumulation at G1 phase at 6.25 uM after 48 hrs by propidium iodide/RNase-staining based flow cytometric analysis (reference value: 68.16 %); format: functional; summary of the method: as §1
[5] = system: MV4-11; assay: Induction of apoptosis in human MV4-11 cells assessed as necrotic cells at 25 uM after 72 hrs by annexin V/FITC and propidium iodide staining-based flow cytometric analysis (reference value: 0.04 %); format: functional
[6] = system: MV4-11; assay: Induction of apoptosis in human MV4-11 cells assessed as necrotic cells at 50 uM after 72 hrs by annexin V/FITC and propidium iodide staining-based flow cytometric analysis (reference value: 0.04 %); format: functional
[7] = system: MV4-11; assay: Induction of apoptosis in human MV4-11 cells assessed as viable cells at 6.25 uM after 72 hrs by annexin V/FITC and propidium iodide staining-based flow cytometric analysis (reference value: 90.3 %); format: functional; settings: MV4-11, 72 h, read-out: Activity
[8] = system: MV4-11; assay: Induction of apoptosis in human MV4-11 cells assessed as viable cells at 12.5 uM after 72 hrs by annexin V/FITC and propidium iodide staining-based flow cytometric analysis (reference value: 90.3 %); format: functional; settings: MV4-11, 72 h, read-out: Activity
[9] = system: Kasumi 1; assay: Cytotoxicity against human Kasumi-1 cells assessed as reduction in cell viability after 72 hrs by alamar blue assay; format: functional, cell-based; settings: Kasumi 1, 72 h
Summary of the method: (§2)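 Cells cultured in RPMI 1640 with 10% FBS and 1% penicillin/streptomycin, treated with a range of concentrations or equal DMSO, 37 °C, 5% CO2, 72 h. Viability read by alamar blue (ex 544/em 590 nm); percent proliferation and IC50 curve fitted.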

[10] = system: MV4-11; assay: Induction of cell cycle arrest in human MV4-11 cells assessed as accumulation at G1 phase at 25 uM after 48 hrs by propidium iodide/RNase-staining based flow cytometric analysis (reference value: 68.16 %); format: functional; summary of the method: as §1
[11] = system: MV4-11; assay: Induction of apoptosis in human MV4-11 cells assessed as early apoptotic cells at 50 uM after 72 hrs by annexin V/FITC and propidium iodide staining-based flow cytometric analysis (reference value: 5.66 %); format: functional
[12] = system: MV4-11; assay: Induction of apoptosis in human MV4-11 cells assessed as late apoptotic cells at 50 uM after 72 hrs by annexin V/FITC and propidium iodide staining-based flow cytometric analysis (reference value: 4.02 %); format: functional
[13] = system: MV4-11; assay: Induction of cell cycle arrest in human MV4-11 cells assessed as accumulation at S phase at 6.25 uM after 48 hrs by propidium iodide/RNase-staining based flow cytometric analysis (reference value: 24.40 %); format: functional; summary of the method: as §1
[14] = system: MV4-11; assay: Induction of cell cycle arrest in human MV4-11 cells assessed as accumulation at G2 phase at 25 uM after 48 hrs by propidium iodide/RNase-staining based flow cytometric analysis (reference value: 7.44 %); format: functional; summary of the method: as §1
[15] = target: Histone-lysine N-methyltransferase EZH2 (Homo sapiens) (UniProt Q15910); assay: Inhibition of EZH2 (unknown origin) at 50 and 100 uM preincubated for 15 mins followed by substrate and [3H]-SAM addition for 60 mins in presence of H3K27me peptide measured after 60 mins by liquid scintillation counting method
Summary of the method: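 In modified Tris buffer with H3K27me peptide, enzyme preincubated 15 min at room temperature; substrate added to start; stopped with cold SAM; mix on Flashplate at least 60 min at room temperature, washed with water plus 0.1% Tween-20, read by scintillation counting.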

[16] = system: MV4-11; assay: Induction of cell cycle arrest in human MV4-11 cells assessed as accumulation at G1 phase at 50 uM after 48 hrs by propidium iodide/RNase-staining based flow cytometric analysis (reference value: 68.16 %); format: functional; summary of the method: as §1
[17] = system: MV4-11; assay: Induction of apoptosis in human MV4-11 cells assessed as early apoptotic cells at 12.5 uM after 72 hrs by annexin V/FITC and propidium iodide staining-based flow cytometric analysis (reference value: 5.66 %); format: functional
[18] = system: MV4-11; assay: Induction of cell cycle arrest in human MV4-11 cells assessed as accumulation at G2 phase at 50 uM after 48 hrs by propidium iodide/RNase-staining based flow cytometric analysis (reference value: 7.44 %); format: functional; summary of the method: as §1
[19] = system: HL-60; assay: Cytotoxicity against human HL60 cells assessed as reduction in cell viability after 72 hrs by alamar blue assay; format: functional, cell-based; settings: HL-60, 72 h; summary of the method: as §2
[20] = system: MV4-11; assay: Induction of cell cycle arrest in human MV4-11 cells assessed as accumulation at S phase at 25 uM after 48 hrs by propidium iodide/RNase-staining based flow cytometric analysis (reference value: 24.40 %); format: functional; summary of the method: as §1
[21] = system: MV4-11; assay: Induction of cell cycle arrest in human MV4-11 cells assessed as accumulation at G1 phase at 12.5 uM after 48 hrs by propidium iodide/RNase-staining based flow cytometric analysis (reference value: 68.16 %); format: functional; summary of the method: as §1
[22] = system: MV4-11; assay: Induction of cell cycle arrest in human MV4-11 cells assessed as accumulation at G2 phase at 12.5 uM after 48 hrs by propidium iodide/RNase-staining based flow cytometric analysis (reference value: 7.44 %); format: functional; summary of the method: as §1
[23] = system: MV4-11; assay: Induction of apoptosis in human MV4-11 cells assessed as late apoptotic cells at 6.25 uM after 72 hrs by annexin V/FITC and propidium iodide staining-based flow cytometric analysis (reference value: 4.02 %); format: functional
[24] = system: MV4-11; assay: Induction of apoptosis in human MV4-11 cells assessed as early apoptotic cells at 25 uM after 72 hrs by annexin V/FITC and propidium iodide staining-based flow cytometric analysis (reference value: 5.66 %); format: functional
[25] = target: Protein arginine N-methyltransferase 5 (Homo sapiens) (UniProt O14744); assay: Inhibition of PRMT5 (unknown origin) at 50 and 100 uM preincubated for 15 mins followed by substrate and [3H]-SAM addition for 60 mins measured after further 60 mins flashplate assay
Summary of the method: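 In modified Tris buffer, enzyme preincubated 15 min at room temperature; substrate and [3H]SAM added for 60 min at room temperature; stopped with cold SAM; transferred to a Flashplate for 60 min, washed 3× with water plus 0.1% Tween-20, read by MicroBeta.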

[26] = system: MV4-11; assay: Induction of cell cycle arrest in human MV4-11 cells assessed as accumulation at G2 phase at 6.25 uM after 48 hrs by propidium iodide/RNase-staining based flow cytometric analysis (reference value: 7.44 %); format: functional; summary of the method: as §1

Sequence of Histone-lysine N-methyltransferase EZH2 (Homo sapiens) (Q15910 whole entry, looked up): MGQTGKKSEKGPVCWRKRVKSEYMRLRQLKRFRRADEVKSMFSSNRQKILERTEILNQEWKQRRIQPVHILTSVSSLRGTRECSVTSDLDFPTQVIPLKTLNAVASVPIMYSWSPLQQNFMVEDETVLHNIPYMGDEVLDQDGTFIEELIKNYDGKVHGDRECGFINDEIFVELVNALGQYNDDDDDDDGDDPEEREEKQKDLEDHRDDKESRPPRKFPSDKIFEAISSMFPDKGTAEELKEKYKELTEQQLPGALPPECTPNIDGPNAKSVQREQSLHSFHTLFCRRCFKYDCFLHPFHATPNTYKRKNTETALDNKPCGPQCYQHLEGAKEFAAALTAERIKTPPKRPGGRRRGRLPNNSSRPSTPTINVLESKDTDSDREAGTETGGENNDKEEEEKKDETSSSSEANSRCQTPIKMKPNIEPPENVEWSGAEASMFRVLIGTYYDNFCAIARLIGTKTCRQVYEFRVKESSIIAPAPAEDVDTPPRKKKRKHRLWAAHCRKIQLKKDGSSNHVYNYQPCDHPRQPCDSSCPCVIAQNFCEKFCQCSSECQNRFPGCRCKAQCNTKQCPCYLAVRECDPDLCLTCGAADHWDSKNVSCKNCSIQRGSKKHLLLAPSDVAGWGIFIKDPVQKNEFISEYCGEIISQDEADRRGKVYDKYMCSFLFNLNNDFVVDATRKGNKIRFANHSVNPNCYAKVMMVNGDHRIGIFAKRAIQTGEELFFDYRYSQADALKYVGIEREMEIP
Sequence of Protein arginine N-methyltransferase 5 (Homo sapiens) (O14744 whole entry): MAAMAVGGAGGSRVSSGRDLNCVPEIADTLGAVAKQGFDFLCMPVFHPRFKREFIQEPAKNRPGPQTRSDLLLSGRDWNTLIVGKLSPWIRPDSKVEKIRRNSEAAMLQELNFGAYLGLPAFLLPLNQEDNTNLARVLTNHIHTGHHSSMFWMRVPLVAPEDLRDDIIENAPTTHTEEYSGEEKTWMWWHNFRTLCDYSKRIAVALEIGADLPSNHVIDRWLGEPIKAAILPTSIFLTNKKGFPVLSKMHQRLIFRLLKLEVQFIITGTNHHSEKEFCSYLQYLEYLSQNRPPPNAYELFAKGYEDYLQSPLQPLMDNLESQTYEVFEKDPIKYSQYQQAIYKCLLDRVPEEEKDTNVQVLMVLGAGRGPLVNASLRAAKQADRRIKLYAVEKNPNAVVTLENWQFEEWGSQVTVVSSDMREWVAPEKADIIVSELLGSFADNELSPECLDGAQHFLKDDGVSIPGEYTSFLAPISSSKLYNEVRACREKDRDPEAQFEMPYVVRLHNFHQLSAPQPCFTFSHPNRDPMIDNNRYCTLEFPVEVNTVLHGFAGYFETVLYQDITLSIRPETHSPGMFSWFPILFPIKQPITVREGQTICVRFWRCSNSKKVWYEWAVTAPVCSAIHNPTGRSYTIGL

In the case of `Fc1cccc(-c2nn3c(Cn4nnc5ccccc54)nnc3s2)c1`, the Activity [1] is reported as 25.38%, the Activity [2] is reported as 1.37% and the Activity [3] is reported as 3.8%. It also gave an Activity [4] of 67.64%, an Activity [5] of 1.6% and an Activity [6] of 0.28%. For the same compound, the viability at 6.25 µM [7] was 24.2%, the viability at 12.5 µM [8] was 10.6% and the IC50 [9] was over 200 µM. For the same compound, the Activity [10] was 83.18%, the Activity [11] was 55.2% and the Activity [12] was 40.8%. The Activity [13] was 26.56%, the Activity [14] was 0.99% and the inhibition [15] was under 40%. It also gave an Activity [16] of 82.24%, an Activity [17] of 50.1% and an Activity [18] of 0%. The IC50 [19] was over 200 µM, the Activity [20] was 15.82% and the Activity [21] was 70.27%. For the same compound, the Activity [22] was 4.35%, the Activity [23] was 25% and the Activity [24] was 58.2%. It also gave an inhibition [25] of under 40% and an Activity [26] of 5.8%.
